In ChEMBL document CHEMBL4184124, “Progress in antischistosomal N,N'-diaryl urea SAR” (Bioorg Med Chem Lett, 2018):
Converted amounts (≈) assume the structure as drawn.

tested on: not listed separately; assay: Intrinsic clearance in human liver microsomes assessed per mg protein after 60 mins in presence of NADPH generating system; format: ADME, microsome; conditions: 1 h

| Compound | CLH [µL/min/mg] |
| --- | --- |
| NC(=O)c1ccccc1NC(=O)Nc1ccc(F)c(C(F)(F)F)c1 | 81 |
| O=C(Nc1ccncc1)Nc1ccncc1 | < 7 |
| O=C(Nc1cnccn1)Nc1cnccn1 | 18 |
| O=C(Nc1ccc(C(=O)O)cc1)Nc1ccc(F)c(C(F)(F)F)c1 | < 7 |
| O=C(Nc1cccc(C(=O)O)c1)Nc1ccc(F)c(C(F)(F)F)c1 | < 7 |

Now from value to molecule:

| CLH [µL/min/mg] | Compound |
| --- | --- |
| 13 | O=C(Nc1cccnc1)Nc1ccc(F)c(C(F)(F)F)c1 |
| 210 | O=C(Nc1ccc(F)c(C(F)(F)F)c1)Nc1cnccn1 |
| 188 | O=C(Nc1ccc(F)c(C(F)(F)F)c1)Nc1ccccn1 |
| 73 | Cc1cc(NC(=O)Nc2ccc(F)c(C(F)(F)F)c2)on1 |
| 16 | CC(=O)c1ccc(NC(=O)Nc2ccc(F)c(C(F)(F)F)c2)cc1 |

tested on: not listed separately; assay: Intrinsic clearance in mouse liver microsomes assessed per mg protein after 60 mins in presence of NADPH generating system; format: ADME, microsome; conditions: 1 h

| Compound | CLH [µL/min/mg] |
| --- | --- |
| NC(=O)c1ccccc1NC(=O)Nc1ccc(F)c(C(F)(F)F)c1 | 69 |
| O=C(Nc1ccncc1)Nc1ccncc1 | 188 |
| O=C(Nc1cnccn1)Nc1cnccn1 | 157 |
| O=C(Nc1ccc(C(=O)O)cc1)Nc1ccc(F)c(C(F)(F)F)c1 | < 7 |
| O=C(Nc1cccc(C(=O)O)c1)Nc1ccc(F)c(C(F)(F)F)c1 | < 7 |

Next, values leading:

| CLH [µL/min/mg] | Compound |
| --- | --- |
| 154 | O=C(Nc1cccnc1)Nc1ccc(F)c(C(F)(F)F)c1 |
| 160 | O=C(Nc1ccc(F)c(C(F)(F)F)c1)Nc1cnccn1 |
| 705 | O=C(Nc1ccc(F)c(C(F)(F)F)c1)Nc1ccccn1 |
| 108 | Cc1cc(NC(=O)Nc2ccc(F)c(C(F)(F)F)c2)on1 |
| 14 | CC(=O)c1ccc(NC(=O)Nc2ccc(F)c(C(F)(F)F)c2)cc1 |

tested on: not listed separately; assay: Cmax in mouse at 46.3 mg/kg, po; format: ADME, organism-based; design: dose 46.3 mg/kg, route oral; conditions: in vivo

| Cmax [µM] | Compound |
| --- | --- |
| 4.4 | O=C(Nc1ccc(Cl)c(Cl)c1)Nc1ccc(Cl)c(Cl)c1 |

tested on: not listed separately; assay: Half-life in mouse at 46.3 mg/kg, po; format: ADME, organism-based; conditions: in vivo

| half-life [h] | Compound |
| --- | --- |
| 4.7 | O=C(Nc1ccc(Cl)c(Cl)c1)Nc1ccc(Cl)c(Cl)c1 |

tested on: Schistosoma mansoni; assay: Antischistosomal activity against Schistosoma mansoni infected in NMRI mouse assessed as reduction in worm burden at 400 mg/kg, po administered as single dose measured after 14 days relative to control; format: functional; design: scale not given: the % may be the effect or the level left; conditions: not given

| Compound | Activity [%] |
| --- | --- |
| O=C(Nc1ccc(Cl)c(Cl)c1)Nc1ccc(Cl)c(Cl)c1 | 53 |

tested on: not listed separately; assay: Kinetic solubility of the compound in 0.01M HCl at pH 2 by nephelometric method; format: physicochemical; conditions: read-out: Kinetic_solubility
Outline: (§1)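 DMSO stocks spiked into pH 6.5 phosphate buffer or 0.01 M HCl (approx. pH 2.0); nephelometry gave a solubility concentration range.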

| Compound | solubility kinetic [µg/mL] |
| --- | --- |
| NC(=O)c1ccccc1NC(=O)Nc1ccc(F)c(C(F)(F)F)c1 | 1.6 to 3.1 (≈ 4.69 to 9.08 µM) |
| O=C(Nc1ccncc1)Nc1ccncc1 | > 100 |
| O=C(Nc1cnccn1)Nc1cnccn1 | 6.3 to 12.5 (≈ 29.1 to 57.8 µM) |
| O=C(Nc1ccc(C(=O)O)cc1)Nc1ccc(F)c(C(F)(F)F)c1 | < 1.6 |
| O=C(Nc1cccc(C(=O)O)c1)Nc1ccc(F)c(C(F)(F)F)c1 | 1.6 to 3.1 (≈ 4.67 to 9.06 µM) |

Other lines, results leading:

| solubility kinetic [µg/mL] | Compound |
| --- | --- |
| 50 to 100 (≈ 167 to 334 µM) | O=C(Nc1cccnc1)Nc1ccc(F)c(C(F)(F)F)c1 |
| 1.6 to 3.1 (≈ 5.33 to 10.3 µM) | O=C(Nc1ccc(F)c(C(F)(F)F)c1)Nc1cnccn1 |
| 1.6 to 3.1 (≈ 5.35 to 10.4 µM) | O=C(Nc1ccc(F)c(C(F)(F)F)c1)Nc1ccccn1 |
| 12.5 to 25 (≈ 41.2 to 82.4 µM) | Cc1cc(NC(=O)Nc2ccc(F)c(C(F)(F)F)c2)on1 |
| < 1.6 | CC(=O)c1ccc(NC(=O)Nc2ccc(F)c(C(F)(F)F)c2)cc1 |

tested on: not listed separately; assay: Kinetic solubility of the compound in phosphate buffer at pH 6.5 by nephelometric method; format: physicochemical; conditions: read-out: Kinetic_solubility; outline: as §1

| Compound | solubility kinetic [µg/mL] |
| --- | --- |
| NC(=O)c1ccccc1NC(=O)Nc1ccc(F)c(C(F)(F)F)c1 | 1.6 to 3.1 (≈ 4.69 to 9.08 µM) |
| O=C(Nc1ccncc1)Nc1ccncc1 | 12.5 to 25 (≈ 58.3 to 117 µM) |
| O=C(Nc1cnccn1)Nc1cnccn1 | 6.3 to 12.5 (≈ 29.1 to 57.8 µM) |
| O=C(Nc1ccc(C(=O)O)cc1)Nc1ccc(F)c(C(F)(F)F)c1 | 12.5 to 25 (≈ 36.5 to 73 µM) |
| O=C(Nc1cccc(C(=O)O)c1)Nc1ccc(F)c(C(F)(F)F)c1 | 12.5 to 25 (≈ 36.5 to 73 µM) |

Continued, values first:

| solubility kinetic [µg/mL] | Compound |
| --- | --- |
| 12.5 to 25 (≈ 41.8 to 83.5 µM) | O=C(Nc1cccnc1)Nc1ccc(F)c(C(F)(F)F)c1 |
| < 1.6 | O=C(Nc1ccc(F)c(C(F)(F)F)c1)Nc1cnccn1 |
| < 1.6 | O=C(Nc1ccc(F)c(C(F)(F)F)c1)Nc1ccccn1 |
| 6.3 to 12.5 (≈ 20.8 to 41.2 µM) | Cc1cc(NC(=O)Nc2ccc(F)c(C(F)(F)F)c2)on1 |
| < 1.6 | CC(=O)c1ccc(NC(=O)Nc2ccc(F)c(C(F)(F)F)c2)cc1 |

tested on: Schistosoma mansoni; assay: Antischistosomal activity against Schistosoma mansoni cercariae infected in NMRI mouse assessed as reduction in worm burden at 100 mg/kg, po administered as single dose via gavage measured after 21 days relative to control; format: functional; design: scale not given: the % may be the effect or the level left; conditions: not given
Outline: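 Infected mice given a single 100 mg/kg oral dose; efficacy read as worm burden reduction (%).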

| Compound | Activity [%] |
| --- | --- |
| O=C(Nc1ccc(Cl)c(Cl)c1)Nc1ccc(Cl)c(Cl)c1 | 0 |

tested on: Schistosoma mansoni; assay: Antischistosomal activity against Schistosoma mansoni Liberian cercariae measured after 72 hrs by microscopic analysis; format: functional, organism-based; conditions: not given
Outline: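 Newly transformed schistosomula prepared from cercariae, first screened at 10 µM as a gate. Active compounds then went through a concentration titration to derive IC50 values.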

| IC50 [nM] | Compound |
| --- | --- |
| 800 | O=C(Nc1ccc(Cl)c(Cl)c1)Nc1ccc(Cl)c(Cl)c1 |

tested on: not listed separately; assay: Octanol-[…] partition coefficient, log D of the compound at pH 7.4 by RP-HPLC method; conditions: not given

| Compound | chromatographic logD |
| --- | --- |
| NC(=O)c1ccccc1NC(=O)Nc1ccc(F)c(C(F)(F)F)c1 | 3.3 |
| O=C(Nc1ccncc1)Nc1ccncc1 | 1.3 |
| O=C(Nc1cnccn1)Nc1cnccn1 | 0.8 |
| O=C(Nc1ccc(C(=O)O)cc1)Nc1ccc(F)c(C(F)(F)F)c1 | 1.5 |
| O=C(Nc1cccc(C(=O)O)c1)Nc1ccc(F)c(C(F)(F)F)c1 | 1.6 |

Now from value to molecule:

| chromatographic logD | Compound |
| --- | --- |
| 3 | O=C(Nc1cccnc1)Nc1ccc(F)c(C(F)(F)F)c1 |
| 3 | O=C(Nc1ccc(F)c(C(F)(F)F)c1)Nc1cnccn1 |
| 3.7 | O=C(Nc1ccc(F)c(C(F)(F)F)c1)Nc1ccccn1 |
| 3.2 | Cc1cc(NC(=O)Nc2ccc(F)c(C(F)(F)F)c2)on1 |
| 3.6 | CC(=O)c1ccc(NC(=O)Nc2ccc(F)c(C(F)(F)F)c2)cc1 |
